Measurements taken from ChEMBL document CHEMBL4699542, “Design and synthesis of novel methoxypyridine-derived gamma-secretase modulators” (Bioorg Med Chem, 2020).

Assays:
[1] = Half life in CD-1 mouse at 5 mg/kg, po administered as single dose measured up to 24 hrs; assay type: ADME, organism-based; settings: in vivo
In short: (§1)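 Male CD-1 mice, 6–8 weeks old, single dose by tail vein (1 mg/kg, 3% NMP/45% PEG300/12% ethanol/40% water) or oral gavage (5 mg/kg, 5% NMP/95% PEG300). Retro-orbital plasma sampled 0.083 (iv only) to 24 h, n=3/timepoint, and analysed by HPLC/MS/MS. Non-compartmental analysis. Half-life taken from the terminal phase using ≥3 non-zero points after Tmax.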

[2] = Cmax in CD-1 mouse at 1 mg/kg, iv administered as single dose measured up to 24 hrs; assay type: ADME, organism-based; set-up: route intravenous, dose 1 mg/kg, time <=24; settings: in vivo; in short: as §1
[3] = Metabolic stability in rat liver microsomes assessed as parent compound remaining at 1 uM incubated for 30 mins; assay type: ADME, Microsome; settings: 0.5 h
In short: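 Test compound at 1 μM incubated 30 min with human, rat or mouse liver microsomes (1 mg/mL); parent remaining expressed as %.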

[4] = In vivo modulation of gamma secretase in transgenic J20 mouse overexpressing human APP assessed as reduction in plasma amyloid beta42 level at 50 mg/kg, po administered via gavage for 3 consecutive days and measured after 4 hrs post last dose on day 3 by meso scale discovery relative to control; assay type: functional; set-up: scale not given: the % may be the effect or the level left; settings: time 3 day
In short: (§2)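 Female J20 mice, 5–6 months old (n=5/dose), dosed orally at 25, 50 or 100 mg/kg or with vehicle (5% NMP/95% PEG300) for 3 consecutive days. Plasma was taken 4 h after the final dose. Aβ38/40/42 measured by Meso Scale multiplex immunoassay, with % reduction relative to vehicle. Mean ± SEM, ANOVA.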

Cytochrome P450 2C19 = Cytochrome P450 2C19 (Homo sapiens, UniProt P33261); test: Inhibition of recombinant CYP2C19 (unknown origin) by fluorescence-based assay; assay type: ADME
In short: (§3)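 Recombinant CYP isoforms (five tested) screened for inhibition in fluorescence-based assays; IC50 in μM.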

[5] = Drug level in brain of transgenic J20 mouse overexpressing human APP at 25 mg/kg, po administered via gavage for 3 consecutive days and measured after 4 hrs post last dose on day 3 by HPLC-MS/MS analysis; assay type: ADME, organism-based; settings: time 3 day, read-out: Ct
In short: (§4)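 Female J20 mice, 5–6 months old, given 25, 50 or 100 mg/kg orally (5% NMP/95% PEG300) daily for 3 days, n=5/dose. Plasma and brain taken 4 h after the final dose and analysed by LC-MS/MS. LLOQ was 1 ng/mL in plasma and 5 ng/g in brain.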

Cytochrome P450 1A2 = target: T1, Cytochrome P450 1A2 (Homo sapiens, UniProt P05177); test: Inhibition of recombinant CYP1A2 (unknown origin) by fluorescence-based assay; assay type: ADME; in short: as §3
T1 sequence (P05177 whole entry): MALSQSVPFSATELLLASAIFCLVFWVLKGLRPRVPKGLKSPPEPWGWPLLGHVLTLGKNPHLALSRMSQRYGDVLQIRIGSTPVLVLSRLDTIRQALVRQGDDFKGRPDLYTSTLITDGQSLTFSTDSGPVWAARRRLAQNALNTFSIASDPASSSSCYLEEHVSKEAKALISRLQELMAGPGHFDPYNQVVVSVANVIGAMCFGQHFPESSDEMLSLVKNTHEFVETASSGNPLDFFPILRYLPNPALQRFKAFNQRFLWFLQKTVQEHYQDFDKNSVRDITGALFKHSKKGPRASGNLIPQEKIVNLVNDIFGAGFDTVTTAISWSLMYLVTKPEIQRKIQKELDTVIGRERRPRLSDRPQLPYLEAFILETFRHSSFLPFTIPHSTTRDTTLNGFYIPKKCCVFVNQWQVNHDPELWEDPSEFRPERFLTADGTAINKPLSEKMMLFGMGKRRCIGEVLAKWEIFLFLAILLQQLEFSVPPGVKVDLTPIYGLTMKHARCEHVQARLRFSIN

Cytochrome P450 2D6 = Cytochrome P450 2D6 (Homo sapiens, UniProt P10635); test: Inhibition of recombinant CYP2D6 (unknown origin) by fluorescence-based assay; assay type: ADME; in short: as §3
Gamma-secretase [6] = test: Modulation of gamma secretase in human SH-SY5Y cells overexpressing wild type APP751 assessed as effect on amyloid beta42 level by meso scale discovery; assay type: cell-based
[7] = Drug level in plasma of transgenic J20 mouse overexpressing human APP at 25 mg/kg, po administered via gavage for 3 consecutive days and measured after 4 hrs post last dose on day 3 by HPLC-MS/MS analysis; assay type: ADME, organism-based; settings: time 3 day; in short: as §4
[8] = In vivo modulation of gamma secretase in transgenic J20 mouse overexpressing human APP assessed as reduction in plasma amyloid beta38 level at 25 mg/kg, po administered via gavage for 3 consecutive days and measured after 4 hrs post last dose on day 3 by meso scale discovery relative to control; assay type: functional; set-up: scale not given: the % may be the effect or the level left; settings: time 3 day; in short: as §2
[9] = Drug level in plasma of transgenic J20 mouse overexpressing human APP at 100 mg/kg, po administered via gavage for 3 consecutive days and measured after 4 hrs post last dose on day 3 by HPLC-MS/MS analysis; assay type: ADME, organism-based; settings: time 3 day; in short: as §4
[10] = AUC infinity in CD-1 mouse at 5 mg/kg, po administered as single dose measured up to 24 hrs; assay type: ADME, organism-based; set-up: route oral, dose 5 mg/kg, time <=24; settings: in vivo; in short: as §1
[11] = Drug level in brain of transgenic J20 mouse overexpressing human APP at 100 mg/kg, po administered via gavage for 3 consecutive days and measured after 4 hrs post last dose on day 3 by HPLC-MS/MS analysis; assay type: ADME, organism-based; settings: time 3 day, read-out: Ct; in short: as §4
[12] = Drug level in plasma of transgenic J20 mouse overexpressing human APP at 50 mg/kg, po administered via gavage for 3 consecutive days and measured after 4 hrs post last dose on day 3 by HPLC-MS/MS analysis; assay type: ADME, organism-based; settings: time 3 day; in short: as §4
[13] = In vivo modulation of gamma secretase in transgenic J20 mouse overexpressing human APP assessed as reduction in plasma amyloid beta42 level at 100 mg/kg, po administered via gavage for 3 consecutive days and measured after 4 hrs post last dose on day 3 by meso scale discovery relative to control; assay type: functional; set-up: scale not given: the % may be the effect or the level left; settings: time 3 day
In short: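 Female J20 mice, 5–6 months old (n=5/dose), given vehicle (5% NMP/95% PEG300) or test article at 25, 50 or 100 mg/kg by oral gavage daily for 3 days. Sacrificed 4 h after final dose; plasma Aβ38/40/42 quantified by Meso Scale multiplex (SECTOR Imager 6000). Percent reduction versus vehicle; mean ± SEM, ANOVA.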

Gamma-secretase [14] = test: Modulation of gamma secretase in human SH-SY5Y cells overexpressing wild type APP751 assessed as effect on amyloid beta40 level by meso scale discovery; assay type: cell-based
[15] = In vivo modulation of gamma secretase in transgenic J20 mouse overexpressing human APP assessed as reduction in plasma amyloid beta38 level at 50 mg/kg, po administered via gavage for 3 consecutive days and measured after 4 hrs post last dose on day 3 by meso scale discovery relative to control; assay type: functional; set-up: scale not given: the % may be the effect or the level left; settings: time 3 day; in short: as §2
[16] = In vivo modulation of gamma secretase in transgenic J20 mouse overexpressing human APP assessed as reduction in plasma amyloid beta40 level at 50 mg/kg, po administered via gavage for 3 consecutive days and measured after 4 hrs post last dose on day 3 by meso scale discovery relative to control; assay type: functional; set-up: scale not given: the % may be the effect or the level left; settings: time 3 day; in short: as §2

Cytochrome P450 2C19, sequence (P33261 whole entry, canonical isoform): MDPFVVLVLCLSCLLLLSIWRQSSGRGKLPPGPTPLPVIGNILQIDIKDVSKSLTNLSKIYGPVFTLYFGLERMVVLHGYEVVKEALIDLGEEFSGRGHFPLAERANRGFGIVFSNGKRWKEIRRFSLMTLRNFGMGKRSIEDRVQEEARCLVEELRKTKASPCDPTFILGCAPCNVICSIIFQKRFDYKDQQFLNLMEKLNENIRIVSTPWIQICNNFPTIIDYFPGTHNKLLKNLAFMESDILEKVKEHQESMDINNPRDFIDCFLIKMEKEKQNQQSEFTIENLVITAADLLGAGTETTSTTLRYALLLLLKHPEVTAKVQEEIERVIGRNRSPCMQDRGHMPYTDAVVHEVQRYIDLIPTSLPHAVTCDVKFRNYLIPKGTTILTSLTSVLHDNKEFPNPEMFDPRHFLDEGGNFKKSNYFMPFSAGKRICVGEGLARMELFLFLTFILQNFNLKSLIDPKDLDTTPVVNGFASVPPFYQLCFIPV
Cytochrome P450 2D6, sequence (P10635 whole entry): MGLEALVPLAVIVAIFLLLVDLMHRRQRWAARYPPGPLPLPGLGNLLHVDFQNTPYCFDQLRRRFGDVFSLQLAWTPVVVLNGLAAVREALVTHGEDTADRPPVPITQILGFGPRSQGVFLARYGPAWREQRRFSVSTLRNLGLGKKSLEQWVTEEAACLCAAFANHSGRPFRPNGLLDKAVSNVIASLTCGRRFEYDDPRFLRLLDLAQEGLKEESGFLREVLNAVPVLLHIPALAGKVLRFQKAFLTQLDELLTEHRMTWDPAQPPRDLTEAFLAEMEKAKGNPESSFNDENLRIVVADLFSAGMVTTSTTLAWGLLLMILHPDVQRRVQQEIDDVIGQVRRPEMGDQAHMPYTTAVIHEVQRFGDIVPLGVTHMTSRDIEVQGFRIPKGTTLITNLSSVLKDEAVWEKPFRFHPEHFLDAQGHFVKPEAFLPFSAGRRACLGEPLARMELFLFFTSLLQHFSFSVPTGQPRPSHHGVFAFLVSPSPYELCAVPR

Row | Structure (SMILES) | t1/2 [1] | Cmax [2] | Stabilty [3] | Activity [4] | IC50 (Cytochrome P450 2C19) | concentration at 72 h [5] | IC50 (Cytochrome P450 1A2) | IC50 (Cytochrome P450 2D6) | IC50 (Gamma-secretase [6]) | concentration at 72 h [7] | Activity [8] | concentration at 72 h [9] | AUC [10] | concentration at 72 h [11] | concentration at 72 h [12] | Activity [13] | IC50 (Gamma-secretase [14]) | Activity [15] | Activity [16]
1 | COc1nc(-c2csc(Nc3c4c(nn3CCF)CCCC4)n2)ccc1-n1cnc(C)c1 | 2.6 h | 309 ng/mL | 100% | 48% | 4600 nM | 39 ng/g | > 100000 nM | > 100000 nM | 14 nM | 72 ng/mL | 18% | 183 ng/mL | 669 ng·h/mL | 105 ng/g | 639 ng/mL | 55% | 100 nM | 33% | 36%
2 | CCn1nc2c(c1Nc1nc(-c3ccc(-n4cnc(C)c4)c(OC)n3)cs1)CCC2 | 5.3 h | 549 ng/mL | 67% | 40% | > 100000 nM | 31 ng/g | > 100000 nM | > 100000 nM | 19 nM | 86 ng/mL | 19% | 726 ng/mL | 1257 ng·h/mL | 337 ng/g | 223 ng/mL | 76% | 209 nM | 27% | 31%
